Calls of active or inactive are those of the source. The calls are words filed in the database; no cut-off is given here.
Key:
[1] = Cmax in Plasmodium falciparum 3D7 infected in non-myelodepleted NOD-SCID IL2Rgammanull mouse engrafted with human erythrocytes at 30 mg/kg, po; assay type: ADME, organism-based; set-up: dose 30 mg/kg, route oral; conditions: in vivo
Outline: (§1)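 Engrafted NSG (scid IL2Rgc null) mice infected with P. falciparum were given one oral dose per day for four days. Blood was sampled to measure parent and its sulfone metabolite.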

Liver microsome = test: Metabolic stability of the compound in human liver microsomes assessed as compound remaining at 0.1 uM after 30 mins by LC-MS/MS analysis; assay type: ADME; conditions: 0.5 h
Plasmodium berghei [2] = test: Antiplasmodial activity against Plasmodium berghei ANKA expressing GFP infected in mouse assessed as means survival days at 3 mg/kg, po qd for 4 days; assay type: functional
Outline: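 Mice (n = 3) infected with GFP-transfected P. berghei ANKA. Compounds dissolved or suspended in HPMC vehicle (0.5% w/v hydroxypropylmethylcellulose, 0.5% v/v benzyl alcohol, 0.4% v/v Tween 80, 0.9% w/v NaCl in water). Dosed orally 4, 24, 48 and 72 h after infection. Parasitemia read by flow cytometry (detection limit 0.1%). Survival recorded as mean survival time in days.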

[3] = Tmax in Plasmodium falciparum 3D7 infected in non-myelodepleted NOD-SCID IL2Rgammanull mouse engrafted with human erythrocytes at 0.1 mg/kg, po; assay type: ADME, organism-based; conditions: in vivo; outline: as §1
[4] = Selectivity index, ratio of IC50 for CHO cells to IC50 for multidrug resistant Plasmodium falciparum K1; assay type: toxicity, cell-based; conditions: hamster, read-out: Ratio IC50
[5] = Drug level in mouse blood at 50 mg/kg, po after 4 hrs; assay type: ADME, organism-based; conditions: read-out: Drug uptake
Outline: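 Snapshot whole-blood levels of parent and its sulfone metabolite at 1, 4 and 24 h after the first 50 mg/kg oral dose. Samples came from the P. berghei-infected efficacy mice, dosed in HPMC suspension vehicle.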

[6] = Tmax in Plasmodium falciparum 3D7 infected in non-myelodepleted NOD-SCID IL2Rgammanull mouse engrafted with human erythrocytes at 0.5 mg/kg, po; assay type: ADME, organism-based; conditions: in vivo
Outline: (§2)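 Humanized NSG mice infected with P. falciparum received one oral dose per day for 4 consecutive days. Blood was sampled for exposure, with levels of both parent and its main active metabolite measured. Tmax was taken from the blood concentration–time profile after oral dosing.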

Plasmodium berghei [7] = test: Antiplasmodial activity against Plasmodium berghei ANKA expressing GFP infected in mouse assessed as mouse cured from disease at 50 mg/kg, po qd for 4 days; assay type: functional, organism-based
[8] = Selectivity index, ratio of IC50 for CHO cells to IC50 for Plasmodium falciparum NF54; assay type: toxicity, cell-based; conditions: hamster, read-out: Ratio IC50
[9] = Cmax in Plasmodium falciparum 3D7 infected in non-myelodepleted NOD-SCID IL2Rgammanull mouse engrafted with human erythrocytes at 10 mg/kg, po; assay type: ADME, organism-based; set-up: dose 10 mg/kg, route oral; conditions: in vivo; outline: as §1
Rattus norvegicus [10] = test: Half life in rat at 5 mg/kg, iv; assay type: ADME, organism-based; conditions: in vivo
[11] = Tmax in Plasmodium falciparum 3D7 infected in non-myelodepleted NOD-SCID IL2Rgammanull mouse engrafted with human erythrocytes at 30 mg/kg, po; assay type: ADME, organism-based; conditions: in vivo; outline: as §2
Blood [12] = test: Drug metabolism in rat blood assessed as metabolite formation from sulfone oxidation on pyridine core and phenyl ring at 20 mg/kg, po and 5 mg/kg, iv by LC-MS/MS analysis; assay type: ADME, organism-based; conditions: in vivo
Outline: (§3)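 Metabolites identified by LC-ESI-MS/MS in blood samples from the rat PK study (oral and intravenous dosing).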

[13] = AUC (0 to 8 hrs) in Plasmodium falciparum 3D7 infected in non-myelodepleted NOD-SCID IL2Rgammanull mouse engrafted with human erythrocytes at 0.5 mg/kg, po; assay type: ADME, organism-based; set-up: dose 0.5 mg/kg, time < 8 hr, route oral; conditions: in vivo; outline: as §1
Rattus norvegicus [14] = test: Volume of distribution in rat at 5 mg/kg, iv; assay type: ADME, organism-based; conditions: in vivo
Blood [15] = test: Drug metabolism in rat blood assessed as metabolite formation from sulfone oxidation on pyrazole at 20 mg/kg, po and 5 mg/kg, iv by LC-MS/MS analysis; assay type: ADME, organism-based; conditions: in vivo; outline: as §3

## C[S+]([O-])c1ccc(-c2cnn3ccc(-c4cccc(S(=O)(=O)C5CC5)c4)cc23)cc1 (stereo unspecified)
[1]
  Cmax: 226 ng/mL
Liver microsome
  Stability: Stable
Plasmodium berghei [2]
  MSD: 7 days
[3]
  Tmax: 15 min
[4]
  selectivity ratio: > 1000
[5]
  concentration at 4 h: 1780 nM
[6]
  Tmax: 15 min
Plasmodium berghei [7]
  Activity: Active
[8]
  selectivity ratio: > 1000
[9]
  Cmax: 50 ng/mL
Rattus norvegicus [10]
  t1/2: 2.7 h
[11]
  Tmax: 6 h
Blood [12]
  Drug metabolism: metabolite_detected
[13]
  AUC(0-t) at 8 h: 12.1 ng·h/mL
Rattus norvegicus [14]
  Vd: 6.8 L/kg
Blood [15]
  Drug metabolism: metabolite_detected

Source: ChEMBL document CHEMBL3627607, “A Novel Pyrazolopyridine with in Vivo Activity in Plasmodium berghei- and Plasmodium falciparum-Infected Mouse Models from Structure-Activity Relationship Studies around the Core of Recently Identified Antimalarial Imidazopyridazines” (J Med Chem, 2015)
